Results published in ChEMBL document CHEMBL2046422, “Structure-activity relationship of nonacidic quinazolinone inhibitors of human microsomal prostaglandin synthase 1 (mPGES 1)” (J Med Chem, 2012).

Key:
[1] = target: T1, Prostaglandin G/H synthase 2 (Homo sapiens) (UniProt P35354); assay: Inhibition of COX2 in LPS-stimulated human whole blood assessed as residual PGF2alpha level at 100 uM preincubated for 15 mins prior to LPS-stimulation measured after 24 hrs by LC-MS/MS analysis relative to control
T1 sequence (whole entry): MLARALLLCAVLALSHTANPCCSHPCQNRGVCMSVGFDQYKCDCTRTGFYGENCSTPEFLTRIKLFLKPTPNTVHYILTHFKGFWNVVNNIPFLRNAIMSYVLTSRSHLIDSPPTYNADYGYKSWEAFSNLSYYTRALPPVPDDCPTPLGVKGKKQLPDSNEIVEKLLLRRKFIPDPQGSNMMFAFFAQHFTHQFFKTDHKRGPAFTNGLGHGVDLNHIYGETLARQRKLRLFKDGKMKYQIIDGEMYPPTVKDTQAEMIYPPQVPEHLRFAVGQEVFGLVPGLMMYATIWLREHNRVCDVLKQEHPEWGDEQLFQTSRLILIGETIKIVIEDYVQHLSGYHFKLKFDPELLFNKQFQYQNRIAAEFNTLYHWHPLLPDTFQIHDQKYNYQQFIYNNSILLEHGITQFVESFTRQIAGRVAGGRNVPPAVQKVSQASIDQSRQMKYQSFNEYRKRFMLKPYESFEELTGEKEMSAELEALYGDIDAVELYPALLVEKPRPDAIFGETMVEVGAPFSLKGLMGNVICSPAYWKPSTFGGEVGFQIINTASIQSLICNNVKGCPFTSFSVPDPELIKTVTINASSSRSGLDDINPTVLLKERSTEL
Method in brief: (§1)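 Human whole blood received compound in DMSO plus acetylsalicylic acid (10 μg/mL) to block COX-1, 15 min at 37 °C. LPS (10 μg/mL final) in autologous plasma was added to induce COX-2/mPGES-1, and blood was incubated 24 h at 37 °C. Samples were chilled on ice 5 min, and plasma prostaglandins were extracted by solid-phase extraction and quantified by LC-MS/MS. Values are relative to vehicle.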

[2] = target: T1, Prostaglandin G/H synthase 2 (Homo sapiens); assay: Inhibition of COX2 in LPS-stimulated human whole blood assessed as residual PGE2 level at 100 uM preincubated for 15 mins prior to LPS-stimulation measured after 24 hrs by LC-MS/MS analysis relative to control; method in brief: as §1
[3] = target: Prostaglandin G/H synthase 1 (Homo sapiens) (UniProt P23219); assay: Inhibition of COX1 in human whole blood assessed as residual TXB2 level at 10 uM after 1 hr by LC-MS/MS analysis relative to control
Prostaglandin G/H synthase 1 (Homo sapiens), sequence (P23219 whole entry): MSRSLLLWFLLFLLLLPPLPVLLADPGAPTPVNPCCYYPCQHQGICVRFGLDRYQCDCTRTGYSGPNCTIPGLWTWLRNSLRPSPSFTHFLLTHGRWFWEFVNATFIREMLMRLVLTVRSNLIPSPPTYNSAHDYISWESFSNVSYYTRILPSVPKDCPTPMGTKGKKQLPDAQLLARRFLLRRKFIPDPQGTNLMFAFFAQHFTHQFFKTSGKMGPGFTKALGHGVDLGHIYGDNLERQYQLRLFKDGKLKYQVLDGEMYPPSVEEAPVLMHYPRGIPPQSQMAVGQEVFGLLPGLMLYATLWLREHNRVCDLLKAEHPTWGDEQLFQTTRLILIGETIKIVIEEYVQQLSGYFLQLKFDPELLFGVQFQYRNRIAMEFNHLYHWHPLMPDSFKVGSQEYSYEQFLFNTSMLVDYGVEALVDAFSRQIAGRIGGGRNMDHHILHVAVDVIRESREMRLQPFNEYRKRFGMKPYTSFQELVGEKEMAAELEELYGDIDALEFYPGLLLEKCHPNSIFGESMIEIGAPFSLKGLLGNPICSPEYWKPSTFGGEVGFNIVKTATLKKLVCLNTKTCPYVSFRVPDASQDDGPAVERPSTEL
Method in brief: (§2)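 Human venous blood was drawn without additives, and compound was added. Samples clotted at 37 °C for 1 h; negative controls were chilled on ice at once. After 5 min on ice, plasma was separated at 4 °C. It was mixed with H₃PO₄, EDTA, BHT and deuterated internal standards, then put through solid-phase extraction. TXB₂ and PGD₂ were measured by LC-MS/MS, relative to vehicle-treated blood.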

[4] = target: T2, 5-lipoxygenase/FLAP (Homo sapiens) (UniProt P09917+P20292); assay: Inhibition of 5-lipoxygenase/FLAP in calcium ionophore-stimulated human whole blood assessed as residual (+/-)11HETE level at 10 uM preincubated for 15 mins prior to calcium ionophore-stimulation measured after 15 mins by LC-MS/MS analysis; assay type: protein-complex assay
Method in brief: (§3)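 Heparinized human whole blood (500 μL) was preincubated with compound for 15 min at 37 °C. It was then stimulated with 20 μM calcium ionophore A23187 in autologous plasma for 15 min at 37 °C and chilled on ice for 5 min. Plasma was collected by centrifugation at 4 °C. Eicosanoids were recovered by liquid–liquid extraction with deuterated internal standards and quantified by LC-MS/MS (MRM). Levels are relative to vehicle-treated blood.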

[5] = target: T3, Prostaglandin G/H synthase 1 (Ovis aries) (UniProt P05979); assay: Inhibition of ovine COX1-mediated PGE2 synthesis using PGH2 as substrate at 1 uM by LC-MS/MS analysis relative to control
T3 sequence (whole entry): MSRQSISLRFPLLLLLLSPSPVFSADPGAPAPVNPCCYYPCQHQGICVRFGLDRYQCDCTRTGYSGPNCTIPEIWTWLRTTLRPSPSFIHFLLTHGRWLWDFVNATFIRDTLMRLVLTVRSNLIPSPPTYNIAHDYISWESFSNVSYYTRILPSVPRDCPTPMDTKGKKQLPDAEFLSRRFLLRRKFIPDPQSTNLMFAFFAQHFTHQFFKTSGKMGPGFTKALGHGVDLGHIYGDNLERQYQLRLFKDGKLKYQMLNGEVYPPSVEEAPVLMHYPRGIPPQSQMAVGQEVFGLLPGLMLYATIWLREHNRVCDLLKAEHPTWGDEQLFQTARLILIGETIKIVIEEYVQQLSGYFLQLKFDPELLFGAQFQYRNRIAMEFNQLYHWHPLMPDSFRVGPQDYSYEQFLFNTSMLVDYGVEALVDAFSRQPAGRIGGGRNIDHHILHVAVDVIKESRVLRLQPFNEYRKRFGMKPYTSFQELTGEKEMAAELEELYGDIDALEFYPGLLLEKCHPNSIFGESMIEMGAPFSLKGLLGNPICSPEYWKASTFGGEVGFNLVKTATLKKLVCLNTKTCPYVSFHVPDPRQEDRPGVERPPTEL
Method in brief: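 Direct enzyme test with a COX inhibitor screening kit, run per the kit protocol: COX-1 was ovine, COX-2 human recombinant. […] Prostaglandins were quantified by LC-MS/MS after solid-phase extraction. Mean of n ≥ 3.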

[6] = target: Prostaglandin G/H synthase 1 (Homo sapiens) (UniProt P23219); assay: Inhibition of COX1 in human whole blood assessed as residual PGD2 level at 10 uM after 1 hr by LC-MS/MS analysis relative to control; method in brief: as §2
[7] = target: T2, 5-lipoxygenase/FLAP (Homo sapiens); assay: Inhibition of 5-lipoxygenase/FLAP in calcium ionophore-stimulated human whole blood assessed as residual LTB4 level at 10 uM preincubated for 15 mins prior to calcium ionophore-stimulation measured after 15 mins by LC-MS/MS analysis; assay type: protein-complex assay; method in brief: as §3
[8] = target: T4, Prostaglandin E synthase (Homo sapiens) (UniProt O14684); assay: Inhibition of mPGES-1 in IL1beta and TNFalpha-stimulated human HeLa cells assessed as PGE2 level at 10 uM after 24 hrs by LC-MS/MS analysis relative to control; assay type: cell-based
T4 sequence (whole entry): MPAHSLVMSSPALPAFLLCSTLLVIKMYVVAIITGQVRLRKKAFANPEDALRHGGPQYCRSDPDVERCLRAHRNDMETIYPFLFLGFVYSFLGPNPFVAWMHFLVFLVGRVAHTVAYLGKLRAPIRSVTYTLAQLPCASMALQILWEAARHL
Method in brief: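 HeLa cells (2 × 10⁴) were grown 24 h at 37 °C. The medium was then replaced with IL-1β (1 ng/mL) + TNFα (5 ng/mL), or PBS for unstimulated controls, together with compound at 1, 10 or 100 μM, or DMSO, for 24 h at 37 °C. Supernatant PGE₂ was quantified by LC-MS/MS after solid-phase extraction with deuterated standards. Inhibition is percent of DMSO control corrected for unstimulated background, SEM, n ≥ 3.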

[9] = target: T4, Prostaglandin E synthase (Homo sapiens); assay: Inhibition of mPGES-1 in IL1beta and TNFalpha-stimulated human HeLa cells assessed as PGE2 level at 1 uM after 24 hrs by LC-MS/MS analysis relative to isolated enzyme

Activity [1] [%] | Activity [2] [%] | Activity [3] [%] | Activity [4] [%] | inhibition [5] [%] | Activity [6] [%] | Activity [7] [%] | inhibition [8] [%] | potency shift [9] [%] | SMILES
94.2 | 51.2 | 90 | 76.8 | < 0 | 98.5 | 83 |  |  | CCCc1nc2ccc(NC(=O)c3ccccc3Cl)cc2c(=O)n1Cc1ccc(-c2cccc(Cl)c2)cc1
97 | 54.7 | 84.4 | 123 | < 0 | 89.4 | 94.1 |  |  | CCCc1nc2ccc(NC(=O)c3c(F)cccc3Cl)cc2c(=O)n1Cc1cccc(Cl)c1
92.6 | 52.1 | 86.4 | 84.8 | 8.4 | 84.9 | 71.9 | 70 |  | CCCc1nc2ccc(NC(=O)c3ccccc3Cl)cc2c(=O)n1Cc1ccc(-c2ccccc2)cc1
93.8 | 53 | 81.9 | 86.5 | < 0 | 128 | 72.7 |  |  | CCCc1nc2ccc(NC(=O)c3ccccc3C)cc2c(=O)n1Cc1cccc(Cl)c1
81.3 | 37.4 | 90.4 | 71.6 | < 0 | 86.5 | 93.7 |  |  | CCCc1nc2ccc(NC(=O)c3ccccc3Cl)cc2c(=O)n1Cc1cccc(Cl)c1
234 | 174 | 97.3 | 85.2 | 2.6 | 96.1 | 151 |  |  | CCCc1nc2ccc(NC(=O)c3ccccc3Cl)cc2c(=O)n1Cc1ccc(-c2ccc(Cl)cc2)cc1
92.5 | 50 | 89 | 77 | 20.1 | 91.7 | 70.9 | 97 | 28 | CCCc1nc2ccc(NC(=O)c3ccccc3Cl)cc2c(=O)n1Cc1ccc(-c2cccc(OC)c2)cc1
